Bioassay records deposited in PubChem BioAssay by Broad Institute.
Shown are actives, neighbours in structure and some others; about 2.3% of the full set was active somewhere.
Statin myotox sup – suppressors of statin myotoxicity in C2C12 myotubes, primary screen, cell-based, single point, plate reader; C2C12 myotubes + simvastatin, ATP luminescence, 48 h; scaled: DMSO 0, geranylgeraniol control 100; rescue of ATP level, % at 7.49 µM; actives 0.78% (n = 330,000); AID 602340, 2012;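 active means mean ATP rescue above about 67%, or every replicate alone reaching that limit, limit read from the data, passing the limit was not always enough; inconclusive means no clear call, values can overlap the other calls; inactive means mean under the limit and some replicate under it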;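 further: myotubes were challenged with 10 µM simvastatin during compound exposure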
ERp5 inh – inhibitors of ERp5-driven insulin aggregation, primary screen, biochemical, turbidity, absorbance 650 nm, single point | 90 min | actives 0.05% (n = 350,000) | Protein disulfide-isomerase A6 (Homo sapiens), Q15084 | AID 651711, 2012 | inhibition, % at 9.99 µM;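 active means mean replicate inhibition above about 25%, with every replicate also reaching it, limit read from the data, passing the limit was not always enough; inconclusive means only one of those two criteria met; inactive means neither criterion met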
Target sequence (Q15084 whole entry, looked up): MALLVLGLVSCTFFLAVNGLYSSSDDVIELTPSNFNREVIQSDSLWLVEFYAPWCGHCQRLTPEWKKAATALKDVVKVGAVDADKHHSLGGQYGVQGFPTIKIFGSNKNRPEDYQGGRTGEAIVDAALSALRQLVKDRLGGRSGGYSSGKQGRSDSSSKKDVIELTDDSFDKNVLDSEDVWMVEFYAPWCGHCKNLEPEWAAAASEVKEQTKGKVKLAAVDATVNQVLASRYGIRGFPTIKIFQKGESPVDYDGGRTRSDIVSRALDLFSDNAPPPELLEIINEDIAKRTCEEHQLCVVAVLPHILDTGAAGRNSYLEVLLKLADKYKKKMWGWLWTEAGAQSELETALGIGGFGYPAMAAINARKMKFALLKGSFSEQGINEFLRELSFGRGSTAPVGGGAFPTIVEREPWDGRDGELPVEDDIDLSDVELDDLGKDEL
PDI inh – inhibitors of human PDI, primary screen, biochemical, turbidity, single point, plate reader; actives 0.052% (n = 350,000); inhibition, % at 10 µM; PDI insulin aggregation turbidity, A650, 90 min; Protein disulfide-isomerase (Homo sapiens), P07237;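 active means mean inhibition across replicates of 30% or more, whatever share of single replicates reach that level; inconclusive means mean inhibition below 30% while every single replicate reaches 30%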
CFTR F508del cor – F508del CFTR correction, initial screen, CFBE line, single point; AID 720511, 2013; activity (quench increase), % at 7.58 µM; CFBE cells, YFP halide quenching; stimulated with forskolin plus potentiator P3; % fluorescence drop versus neutral controls; actives 0.36% (n = 350,000);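 active means mean added fluorescence quench of at least 8% versus neutral control, with both replicates also reaching 8%; inconclusive means only one of the mean or replicate conditions met; inactive means mean below 8% and not both replicates reaching 8%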;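 further: cells transiently co-express mutant CFTR-F508del with the halide-sensitive YFP; corrector assay measuring rescue of mutant channel to the surface after 24 h compound exposure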
DENV2 CPE rescue – inhibitors of DENV2 cytopathic effect, primary screen, cell-based, plate reader, single concentration. actives 1.7% (n = 350,000). CPE inhibition, % at 9.99 µM. AID 651640, 2012. DENV2-infected cells, cytopathic effect rescue; in the data active means CPE inhibition above about 20%, passing the limit was not always enough; inconclusive means no clear call, values can overlap the other calls; tested in BHK-21 cells
Cneo AK release – Cryptococcus neoformans cell lysis inducers, primary screen, AK release luminescence, single concentration; AID 651654, 2012; actives 0.2% (n = 360,000); C. neoformans lysis, adenylate kinase release luminescence, 4 h; normalised: neutral wells 0, clomiphene wells 100; lysis activity, % at 15 µM;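 active means mean lysis activity across replicates of at least 80%, whatever share of replicates individually reach that level; inactive means mean lysis activity below 80%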
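read-out = cell lysis signal | test system = log-phase Cryptococcus neoformans yeast cells | input = cells at 5 × 10^6 per mL | medium = fresh YPD growth medium | signal = luminescent adenylate kinase detection reagent | timing = 4 h at 37 °C static, read 1 h later | dosing = single dose | controls = Clomiphene as positive lysis control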
Of the large screens only hits and unclear results are named; the others gave an inactive call; ! = repeats disagree.

COCCCn1c(SCC(=O)NCc2ccco2)nc2sc3c(c2c1=O)CCC3	Statin myotox sup 132.3 (no result: ERp5 inh, CFTR F508del cor, DENV2 CPE rescue)
O=C(N[C@H]1CC[C@@H](CCn2cc(-c3ccccn3)nn2)O[C@@H]1CO)c1ccc(F)cc1	none (no result: PDI inh)
CC(C)NC(=O)c1ccc(COc2cccc3ccccc23)o1	CFTR F508del cor 9.8
O=[N+]([O-])c1cc(S(=O)(=O)C(F)(F)F)ccc1Sc1nc2ccccc2s1	Statin myotox sup 86 (no result: ERp5 inh, CFTR F508del cor, DENV2 CPE rescue)
O=C(NCC[C@@H]1CC[C@@H](NC(=O)C2CCCC2)[C@H](CO)O1)c1cc(Cl)cc(Cl)c1	none (no result: PDI inh)
CS(=O)(=O)c1ccc(Sc2nc3ccccc3s2)c([N+](=O)[O-])c1	none (no result: Statin myotox sup, ERp5 inh, CFTR F508del cor, DENV2 CPE rescue)
O=C(C[C@@H]1C[C@@H]2c3cc(NC(=O)C4CCOCC4)ccc3O[C@@H]2[C@H](CO)O1)NCCc1ccccc1	none (no result: PDI inh)
CC(C)NC(=O)Nc1cccc2c1O[C@H](CN(C)C)[C@@H](C)CN([C@@H](C)CO)C2=O	none (no result: PDI inh)
Cc1cccc2c(N=NC(=O)c3ccc(NS(=O)(=O)c4cccs4)cc3)c(O)[nH]c12	DENV2 CPE rescue inconclusive
Cc1ccc(S(=O)(=O)N[C@H]2CC[C@H](CCn3cc(C4(O)CCCC4)nn3)O[C@@H]2CO)cc1	DENV2 CPE rescue inconclusive (no result: PDI inh)
COc1ccc2c3c(n(C)c2c1)[C@H](CO)N(Cc1ccncc1)CC31CCN(C(=O)C2CCC2)CC1	none (no result: Statin myotox sup, PDI inh, Cneo AK release)
Cc1noc(C)c1NC(=O)Nc1ccc2c(c1)C(=O)N([C@H](C)CO)C[C@H](C)[C@H](CN(C)Cc1ccc(C(F)(F)F)cc1)OCCCC[C@@H](C)O2	none (no result: Statin myotox sup, PDI inh)
C/C=C/c1ccc([C@H]2[C@H](CO)N[C@H]2CN(C(=O)C2CCC2)C(C)C)cc1	DENV2 CPE rescue 23 (no result: PDI inh)
COC/C=C/C1=CC2=CC(=O)C(C)(OC(=O)c3cnc4ccccc4n3)C(=O)C2=CN1C(CO)CO (stereo not drawn)	DENV2 CPE rescue 31.0
COCCCNc1nc2c([nH]1)c(=O)[nH]c(=O)n2C	Statin myotox sup 133 (no result: ERp5 inh, CFTR F508del cor, DENV2 CPE rescue)
Oc1cc(NCc2ccc(F)cc2)cc2cccnc12	none
COc1ccc2c3c(n(C)c2c1)[C@@H](CO)N(Cc1ccccc1)CC31CCN(C)CC1	DENV2 CPE rescue 56 (no result: Statin myotox sup, ERp5 inh, PDI inh, Cneo AK release)
COc1ccc(CCN2CCC(CN3C(=S)NC[C@@H]3Cc3ccccc3)CC2)cc1OC	DENV2 CPE rescue 93.3 (no result: Statin myotox sup, PDI inh, Cneo AK release)
Cc1ccc(S(=O)(=O)Nc2ccc3c(c2)C(=O)N([C@H](C)CO)C[C@H](C)[C@@H](CN(C)S(=O)(=O)c2cn(C)cn2)OCCCC[C@@H](C)O3)cc1	none (no result: Statin myotox sup, PDI inh)
CO[C@@H]1CN(C)C(=O)c2ccc(NC(=O)Nc3ccccc3)cc2OC[C@@H](C)N(C(C)=O)C[C@H]1C	DENV2 CPE rescue 26 (no result: Statin myotox sup, PDI inh, Cneo AK release)
C[C@@H]1CN([C@@H](C)CO)C(=O)c2cc(NS(=O)(=O)c3cn(C)cn3)ccc2O[C@@H](C)CCCCO[C@H]1CN(C)C	Cneo AK release 98 (no result: Statin myotox sup, PDI inh)
O=[N+]([O-])c1c(NCCCO)cc(Sc2nc3ccccc3s2)c2nonc12	none (no result: CFTR F508del cor, DENV2 CPE rescue)
COc1ccc2c3c(n(C)c2c1)[C@@H](CO)N(C(=O)C1CCCC1)CC31CN(C(=O)Nc2cccc(F)c2)C1	DENV2 CPE rescue 77 (no result: Statin myotox sup, PDI inh, Cneo AK release)
CCc1ccccc1OCC(=O)NNCC(=O)Nc1cccc(C#N)c1	DENV2 CPE rescue 41
COCC#Cc1cnc2c(c1)C(=O)N([C@@H](C)CO)C[C@H](C)[C@@H](CN(C)Cc1ccc3c(c1)OCO3)O2	none (no result: PDI inh)
CN(C)CC#Cc1ccc([C@H]2[C@@H](CO)N(C(=O)C3CC3)[C@H]2C#N)cc1	DENV2 CPE rescue 32 (no result: PDI inh)
O=C(C[C@@H]1C[C@H]2c3cc(NC(=O)Cc4ccncc4)ccc3O[C@H]2[C@@H](CO)O1)NCCN1CCCCC1	DENV2 CPE rescue 35.5 (no result: PDI inh)
CCCCC1=CC2=C(c3ccco3)C(=O)C(C)(OC(=O)c3ccc(OC)cc3)C(=O)C2=CN1C1CC1 (stereo not drawn)	DENV2 CPE rescue 53
CCCN1C[C@@H](C)[C@H](OC)CN(C)C(=O)c2cc(NC(=O)Nc3c(C)noc3C)ccc2OC[C@@H]1C	none (no result: PDI inh)
COc1ccc2c3c(n(C)c2c1)[C@H](CO)N(Cc1ccncc1)CC31CCN(C(=O)Cc2ccncc2)CC1	DENV2 CPE rescue 77 (no result: Statin myotox sup, PDI inh, Cneo AK release)
O=C([C@H]1[C@H](CO)[C@H]2Cn3c(cccc3=O)[C@@H]1N2CC1CCCCC1)N1CCOCC1	DENV2 CPE rescue 63 (no result: PDI inh, CFTR F508del cor)
COc1ccc(NC(=O)Nc2cccc3c2O[C@@H](CN(C)C(=O)NC(C)C)[C@@H](C)CN([C@@H](C)CO)C3=O)cc1	DENV2 CPE rescue 38 (no result: PDI inh)
C[C@@H]1CN([C@H](C)CO)C(=O)c2cc(NS(=O)(=O)c3ccc(Cl)cc3)ccc2O[C@@H](C)CCCCO[C@H]1CN(C)S(=O)(=O)c1ccc(Cl)cc1	DENV2 CPE rescue 54.0 (no result: Statin myotox sup, ERp5 inh, PDI inh)
COCCNC(=O)C[C@H]1C[C@@H]2c3cc(NC(=O)Nc4ccc(OC)cc4)ccc3O[C@@H]2[C@@H](CO)O1	none (no result: PDI inh)
O=C([C@@H]1[C@@H](CO)[C@@H]2Cn3c(cccc3=O)[C@H]1N2C(=O)CC1CC1)N1CCCCC1	DENV2 CPE rescue 148 (no result: PDI inh, CFTR F508del cor)
CCOC(=O)C1=C(C)N(CCCC(=O)O)C(=O)NC1c1ccc(OC)cc1 (stereo not drawn)	none
C[C@H](CO)N1C[C@H](C)[C@H](CN(C)C)Oc2c(NC(=O)Nc3cccc4ccccc34)cccc2C1=O	DENV2 CPE rescue 34 (no result: Statin myotox sup, PDI inh, Cneo AK release)
CCOC(=O)C1=NN(C(=O)Cc2ccccc2)C(O)(c2ccc(Cl)cc2)C1 (stereo not drawn)	Statin myotox sup 139 (no result: ERp5 inh, CFTR F508del cor, DENV2 CPE rescue)
OC[C@@H]1[C@H](c2ccc(-c3ccc(F)cc3)cc2)[C@H]2CN(Cc3ccccn3)CCCCN12	DENV2 CPE rescue 33 (no result: Statin myotox sup, PDI inh)
Cn1c(=O)c2c(nc(SCCN3CCOCC3)n2Cc2ccccc2Cl)n(C)c1=O	none (no result: PDI inh)
O=C(c1cccnc1)C1Cc2ccccc2C1=O (stereo not drawn)	DENV2 CPE rescue 49
CC(C)C#Cc1ccc([C@H]2[C@H](C#N)N(C(=O)C3CCC3)[C@H]2CO)cc1	DENV2 CPE rescue 57 (no result: PDI inh)
COc1cccc(-c2nnc(N(C)C(=O)C3CCOC3)s2)c1 (stereo not drawn)	Statin myotox sup 97 (no result: ERp5 inh, CFTR F508del cor, DENV2 CPE rescue)
O=C(Oc1ccc2c(c1)OCO2)C12CC3CC(CC(C3)C1)C2	none (no result: Statin myotox sup, Cneo AK release)
O[C@@H]1CN(CC2CCCCC2)[C@@H](c2ccccc2)C[C@H]1n1cc(C2CC2)nn1	none
